# Assay outcomes as filed in PubChem BioAssay.
# FGF22 binding – binders of recombinant human FGF22 by thermal shift; activity (Tm shift, normalised), % at 9.99 µM; AID 651658; SYPRO orange fluorescence; percent of sucrose octasulfate shift, DMSO zero; Q9HCT0; 340,000 tested, 1.5% active;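 active = mean Tm shift, scaled 0 neutral to 100 positive control, at about 1.3% or above, every replicate too, limit read from the data; inconclusive = no clear call, values can overlap the other calls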
# Target sequence (Q9HCT0 whole entry, looked up): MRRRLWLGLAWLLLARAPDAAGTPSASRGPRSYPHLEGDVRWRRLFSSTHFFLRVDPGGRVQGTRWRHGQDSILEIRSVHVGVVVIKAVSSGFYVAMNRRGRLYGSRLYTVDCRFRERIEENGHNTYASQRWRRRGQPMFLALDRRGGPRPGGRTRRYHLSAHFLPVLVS
# PGC1a acetyl inh – lowers PGC1a acetylation signal in U2OS cells. AlphaScreen anti-acetyl-lysine; with virally co-expressed GCN5 acetyltransferase. inhibition, % at 15.6 µM. AID 651687. 350,000 tested, 0.17% active;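 active = every replicate shows inhibition of at least 40%; inconclusive = mean inhibition at least 40% but some replicate below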;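 also: 0% = neutral control wells and 100% = positive control wells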
# FN deposition inh – fibronectin deposition inhibition; 350,000 tested, 0.086% active; inhibition, % at 12.6 µM; AH1F fibroblasts, Alexa488-fibronectin deposition fluorescence, overnight;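 active = mean inhibition across replicates of 30% or more, regardless of how many single replicates reach that level; inconclusive = mean under 30% yet at least half of replicates reach 30%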;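 also: positive control wells lacked labelled fibronectin entirely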
#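 Assay system: AH1F fibroblasts assembling fluorescent fibronectin matrix; Amount: 10000 AH1F cells per well; Buffer or medium: DMEM, 2% serum; Probe or stimulus: Alexa488-fibronectin, 24 nM final in well; Doses: single compound dose, delivered by pin transfer; Incubation: 1 h adhesion, overnight exposure; Measured by: fluorescence 485/525 nm; Read-out: fibronectin deposition inhibition.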
# EWS-Fli block – EWS/Fli transcriptional activity inhibition; A673 NR0B1-luciferase reporter, viability-normalised; inhibition, % at 12.6 µM; AID 651661; 350,000 tested, 0.67% active;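 active = mean inhibition of at least 50% after viability correction, with every replicate also passing that limit; inconclusive = mean reaches 50% but only one of two replicates passes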;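 also: firefly luciferase signal divided by Alamar Blue viability fluorescence both relative to DMSO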
# PAX8 reporter – PAX8 transcriptional activity inhibition; 360,000 tested, 1.2% active; AID 652154; inhibition, % at 12.6 µM; RMG-I TPO-luciferase reporter, SteadyGlo, 24 h;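 active = mean replicate inhibition at least 60% with every replicate also reaching 60%; inconclusive = only one of the two criteria is met; inactive = mean below 60% and not all replicates reaching 60%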;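 also: luciferase light reporting Pax8 driven TPO promoter activity; plate controls were median of neutral control wells for no effect and mitoxantrone controls for full effect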
# HIV Env fusion – HIV envelope-mediated fusion inhibition. HeLa-JRFL Env/CEM21 cell fusion, luciferase. inhibition, % at 12.3 µM. 360,000 tested, 1.1% active. AID 651610;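 active = mean replicate inhibition score of at least 50 and every replicate individually at or above 50; inconclusive = only one of the two criteria met; inactive = mean below 50 and not all replicates reaching 50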;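 also: 0% = plate neutral controls and 100% = maraviroc near 300 nM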
# * hit, by the source's call; ? = inconclusive; . = no result shown; ! = not confirmed by another sample; [ ] = dose if it differs, or a comment. Compounds with a hit are over-represented: about 3.1% of the library has one in this group of screens.
SMILES,FGF22 binding,PGC1a acetyl inh,FN deposition inh,EWS-Fli block,PAX8 reporter,HIV Env fusion
CCCC(=O)NNC(=O)Nc1ccccc1,0,4,.,9,.,.
COc1ccc(S(=O)(=O)Nc2ccc3c(c2)C(=O)N([C@H](C)CO)C[C@H](C)[C@H](CN(C)CC2CC2)OCCCC[C@@H](C)O3)cc1,0,1,.,-11,7,23[16.7 µM]
NC(=O)CCC(=O)N1CCCC(C(=O)c2ccc3c4c(cccc24)CC3)C1 (centres undefined),43*,.,-5,-5,10,12
COCC#Cc1ccc([C@@H]2[C@@H](CO)N3C(=O)CN(C(=O)Nc4ccccc4F)C[C@H]23)cc1,.,-1,-6,10,.,.
C[C@H](CO)N1C[C@H](C)[C@H](CN(C)S(=O)(=O)c2ccc(C#N)cc2)Oc2ncc(/C=C/c3ccccc3)cc2C1=O,0,3,.,10,.,74*[16.7 µM]
NC(=O)c1ccc(=O)n(C2OC(CO)C(O)C2O)c1 (centres undefined),44*,-27,-3,3,-11,-130
C[C@@H]1CN([C@@H](C)CO)C(=O)Cc2cc(NS(=O)(=O)c3ccccc3)ccc2O[C@H]1CN(C)Cc1ccc(C(F)(F)F)cc1,0,-2,.,.,92*,.
COc1ccc(NS(=O)(=O)c2ccc3oc(=O)ccc3c2)cc1,0,-8,0,4,-6,7
Cc1ccc(-c2nc(CSCC(=O)N3CCN(C(=O)c4ccco4)CC3)c(C)o2)cc1,0,9,6,-1,16,0
O=[N+]([O-])c1cc(-c2cnc3ccccc3n2)ccc1Cl,44*,.,1,-7,-33,-21
CCN(CC)c1ccc(/C=N/NC(=O)c2cc3ccccc3[nH]2)cc1,0,.,10,-11,2,3
CC(=O)Nc1ccc2c(c1)C(=O)N(C)[C@@H]1CC[C@H](CC(=O)NCc3ccc(Cl)cc3)O[C@H]1CO2,0,-1,-7,-11,-2,.
CN(c1ccccc1)S(=O)(=O)c1ccc(NC(=O)c2nc(S(C)(=O)=O)ncc2Cl)cc1,0,.,16,58*,133*,-26
O=C(C[C@@H]1C[C@@H]2c3cc(NS(=O)(=O)c4ccc(F)cc4)ccc3O[C@@H]2[C@H](CO)O1)NCc1ccccc1,0,1,-2,-1,16,-5[16.7 µM]
C[C@@H]1CCCCO[C@H](CN(C)C(=O)Nc2ccc(C(F)(F)F)cc2)[C@H](C)CN([C@@H](C)CO)C(=O)c2cc(NC(=O)Nc3ccccc3)ccc2O1,0,3,-2,-10,3,30[16.7 µM]
O=c1[nH]c(/C=C/c2ccc([N+](=O)[O-])cc2)c([N+](=O)[O-])c(=O)[nH]1,0,?,-6,-3,-2,-10
O=C(c1ccco1)N1CCN(C(=O)c2ccccc2OC(=O)C23CC4CC(CC(C4)C2)C3)CC1,.,-1,.,.,.,.
CCCC(O)(CCC)C(=O)NN(C(=O)CCl)c1ccccc1,0,.,-3,-2,-7,85*
COC(=O)c1sc(C(C)(C)C)cc1CS(=O)(=O)c1ccc(Cl)cc1,15*,.,10,3,22,9
S=c1nc[nH]c2nc[nH]c12,0,19,2,36,75*!,-230
CCC(=O)N1[C@H](CO)[C@@H]2c3ccccc3N(C(=O)Nc3cccc(Cl)c3)C[C@@H]21,0,-2,.,0,1,.
C[C@H](CO)N1C[C@H](C)[C@H](CN(C)Cc2ccc(Cl)c(Cl)c2)Oc2ccc(NS(=O)(=O)c3cccs3)cc2C1=O,-1,0,.,-2,20,-8[16.7 µM]
C[C@@H]1CC=CC[C@H](c2cccc(Cl)c2)NC(=O)[C@@H](Cc2ccccc2)N(C)C(=O)c2ccccc2O1 (mixture of isomers),.,.,-13,.,.,.
C[C@H](CO)N1C[C@H](C)[C@@H](CN(C)Cc2ccc(C(F)(F)F)cc2)Oc2ccc(NS(=O)(=O)c3ccc(Cl)cc3)cc2CC1=O,0,-11,-12,40,102*,69*[16.7 µM]
O=S(=O)(N1CCCCC1)N1CCN(CC(O)COc2ccc3cc(Br)ccc3c2)CC1 (centres undefined),.,5,5,.,.,63*
SMILES,FGF22 binding,PGC1a acetyl inh,FN deposition inh,EWS-Fli block,PAX8 reporter,HIV Env fusion
COc1ccc(C(=O)Nc2ccc3c4c(cccc24)CC3)cc1,.,86*,-6,.,.,-86
C[C@@H]1CN([C@H](C)CO)C(=O)Cc2cc(NS(=O)(=O)c3ccccc3)ccc2O[C@@H]1CN(C)CC1CCCCC1,0,.,.,64*,-3,-20[16.7 µM]
C[C@H](CO)N1C[C@H](C)[C@H](CN(C)C(=O)NC2CCCCC2)Oc2ccc(NC(=O)Nc3cccc4ccccc34)cc2C1=O,0,-24,5,17,37,23[16.7 µM]
COc1ccccc1NC(=O)N1C[C@@H](O)COC[C@@H]2O[C@@H](CC(=O)NCCc3ccncc3)CC[C@H]21,0,-4,9,-8,-5,-23[16.7 µM]
Cc1ccc(S(=O)(=O)CC(CN2CCCCC2)N2CCCCC2)cc1 (centres undefined),0,.,-1,-15,90*,-2
CCOc1ccc(NC(=O)CN(C)C(=O)C2CC(=O)N(CCc3ccc(OC)c(OC)c3)C2)cc1OCC (centres undefined),6.3*,.,13,1,11,.
CCOC(=O)C(C(C)=O)c1c(Br)c(O)c(O)c2c(C(=O)c3ccc(C)cc3)coc12 (centres undefined),.,35,5,.,.,108*
CCCCOCCCNC(=O)C[C@H]1C[C@@]2(C(=O)OC)C(=C[C@H](C(C)(C)C)O[C@@H]2C)N(CCC2=CCCCC2)C1=O,0,.,-6,23,27,66*
O=C(C[C@H]1C=C[C@@H](NC(=O)c2ccc(F)cc2)[C@H](CO)O1)NCCc1ccncc1,0,-7,-7,-3,4,6[16.7 µM]
C=C1C(=O)[C@]23C[C@H]1CCC2[C@@]1(C)C(C[C@@H]3O)[C@](C)(C(=O)OC)CC[C@@H]1O (some centres undefined),.,92*,-1,59*,108*,22
Nc1ccc(SCc2cccnc2)cc1,-1,5,-1,-8,-19,-15
CCC(CC)=NNc1ccc([N+](=O)[O-])cc1[N+](=O)[O-],43*,.,-3,5,-11,16
C[C@H]1CCCCO[C@@H](CN(C)S(=O)(=O)c2ccc(Cl)cc2)[C@@H](C)CN([C@@H](C)CO)C(=O)c2cc(N(C)C)ccc2O1,-2,-8,.,3,70*,20[16.7 µM]
CCCC/C(O)=C1\C(=O)CC(C)(C)CC1=Nc1ccc(N)cc1,43*,.,13,1,-3,-28
N#CC(C#N)=C(Nc1ccc(F)cc1)SCc1cccc(F)c1,.,.,5,.,77*,61*
O=C(NCC[C@@H]1CC[C@@H](NS(=O)(=O)c2ccc(Oc3ccccc3)cc2)[C@H](CO)O1)C1CC1,0,7,6,-2,9,4[16.7 µM]
COc1ccc(/C=N/n2cnc3c([nH]c4ccc(F)cc43)c2=O)cc1CN1CCCC1,0,5,7,57*,11,4
C[C@H]1CN([C@@H](C)CO)C(=O)CCCn2nncc2CO[C@@H]1CN(C)C(=O)Nc1ccc(-c2cccs2)cc1,0,-6,2,-10,76*,.
C[C@H]1CN([C@@H](C)CO)C(=O)c2cccc(N(C)C)c2O[C@H]1CN(C)C(=O)Nc1ccc2c(c1)OCO2,0,8,2,0,-22,14[16.7 µM]
CSc1ccc(CN2CCN(Cc3ccccc3)C(CCO)C2)cc1 (centres undefined),43*,-7,-1,3,1,-4
COc1ccc(CN(C)C[C@@H]2OCCCC[C@H](C)Oc3ccc(NS(=O)(=O)c4ccc(OC)cc4)cc3C(=O)N([C@@H](C)CO)C[C@@H]2C)cc1,0,10,1,69*,-9,-2[16.7 µM]
C[C@H](CO)N1C[C@H](C)[C@@H](CN(C)Cc2ccc(-c3ccccc3)cc2)Oc2c(NC(=O)C3CC3)cccc2C1=O,148*,-33,.,-1,.,.
COc1ccc(S(=O)(=O)N2CCN(C(=O)COc3ccccc3)CC2)cc1,43*,.,1,9,-13,7
Cc1ccc(NC(=O)CNCC2CCCCC2)cc1S(=O)(=O)N(C)C,0,3,4,1,11,-48
